In the library only some 1.9% were active in any assay of this set; here they are far more common.
Efflux pump mplx: antifungal efflux pump inhibition, Nile Red retention; 0.44% of 330,000 active; AID 485275; inhibition, % at 10 µM; S. cerevisiae Candida pump triplex;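 active = plate passing quality check with inhibition over a set limit, or well fluorescence over plate mean plus 4 SD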;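 also: Nile Red retained in pooled yeast measured as flow cytometry median fluorescence; 0% = buffer negative control and 100% = Enniatin B positive control; higher means more Nile Red kept so more efflux inhibition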
ARFGAP1 inh: rat ARFGAP1 inhibition; 0.26% of 360,000 active; AID 651572; inhibition, % at 16.5 µM; Arfgap1-stimulated ARF1 GTP hydrolysis, GDP FP detection;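 active = inhibition above a per-plate limit, mean inhibition of low control wells plus 3 SD, cut at about 25% in these data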;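 also: 0% = DMSO wells with enzyme and 100% = wells lacking Arfgap1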
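Material: rat Arfgap1 GAP domain (His6, aa 1-136), purified enzyme. Also added: human ARF1(Δ1-17)-GTP substrate. Compound dosing: 16.5 µM single point, 1.26% DMSO. Timing: enzyme reaction 120 min at 25 °C after 20 min preincubation. Signal: GDP detection by fluorescence polarization. Read-out basis: percent inhibition of GAP-stimulated GDP formation, scaled between DMSO and no-Arfgap1 medians.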
FGF22 binding: FGF22 (human) thermal shift binding; Q9HCT0; recombinant FGF22 thermal shift, SYPRO orange fluorescence; percent of sucrose octasulfate shift, DMSO zero; activity (Tm shift, normalised), % at 9.99 µM; 1.5% of 340,000 active; AID 651658;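 active = mean Tm shift, scaled 0 neutral to 100 positive control, at about 1.3% or above, every replicate too, limit read from the data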
Target sequence (Q9HCT0 whole entry, looked up): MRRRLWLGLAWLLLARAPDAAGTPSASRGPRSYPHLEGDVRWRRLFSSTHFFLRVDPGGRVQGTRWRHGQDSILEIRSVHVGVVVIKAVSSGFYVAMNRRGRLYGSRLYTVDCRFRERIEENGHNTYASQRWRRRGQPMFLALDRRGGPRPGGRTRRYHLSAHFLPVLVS
Rtt109 Vps75: C. albicans Rtt109 histone acetyltransferase inhibition; Q5AAJ8; purified Rtt109/Vps75, ThioGlo CoA-SH fluorescence, 4 h; 0.16% of 330,000 active; inhibition, % at 34.9 µM;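 active = inhibition of at least 50% in every replicate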
Target sequence (Q5AAJ8 whole entry, looked up): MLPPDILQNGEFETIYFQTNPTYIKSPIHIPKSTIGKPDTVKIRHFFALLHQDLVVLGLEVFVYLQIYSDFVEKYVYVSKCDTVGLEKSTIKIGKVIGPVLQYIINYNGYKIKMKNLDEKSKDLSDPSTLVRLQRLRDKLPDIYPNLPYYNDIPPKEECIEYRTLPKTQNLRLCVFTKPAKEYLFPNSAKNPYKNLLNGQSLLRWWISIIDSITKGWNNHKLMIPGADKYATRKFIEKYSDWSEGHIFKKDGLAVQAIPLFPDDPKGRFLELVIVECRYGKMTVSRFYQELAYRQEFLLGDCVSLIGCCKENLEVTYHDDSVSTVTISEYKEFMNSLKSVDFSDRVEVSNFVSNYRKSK
ASAP1 GAP inh: blocks human ASAP1-stimulated Arf1 GTP hydrolysis. Q9ULH1. GDP FP detection. inhibition, % at 16.5 µM. 0.19% of 360,000 active. AID 624377; in the data active = inhibition above about 25%;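 also: 0% = vehicle with enzyme and substrate and 100% = no enzyme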
Yeast cmpd fluor: counter-screen for efflux pump inhibitors: compound fluorescence; shares compounds with Efflux pump mplx; S. cerevisiae AD/pABC3, flow cytometry; fluorescence ratio to DMSO, % at 10 µM; 4% of 1,700 active; AID 588517;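 active = fluorescence ratio to DMSO above its plate's cutoff, the plate mean ratio plus 5 SD, cut at about 210% in these data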;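 also: unstained yeast with no Nile Red so the signal is compound autofluorescence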
CaMdr1 efflux inh: inhibitors of Candida albicans Mdr1 efflux pump. shares compounds with Efflux pump mplx. S. cerevisiae AD/CaMDR1, Nile Red efflux, flow cytometry. inhibition, % at 10 µM. 1% of 1,700 active. AID 588518; in the data active = inhibition above about 26%;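 also: 0% = DMSO vehicle and 100% = reference inhibitor; higher means more Nile Red retained so more efflux inhibition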
CaCdr2 efflux inh: blocks the Candida albicans Cdr2 efflux pump in yeast; shares compounds with Efflux pump mplx; S. cerevisiae AD/CaCDR2, Nile Red retention, flow cytometry; Nile Red retention ratio vs DMSO, % at 10 µM; 4% of 1,700 active; in the data active = Nile Red retention ratio vs DMSO above about 190%;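 also: higher ratio means more blocking of Cdr2 efflux of the dye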
Cdr1 pump inh: blocks the Candida albicans Cdr1 efflux pump in yeast; AID 588522; shares compounds with Efflux pump mplx; 1% of 1,700 active; inhibition, % at 10 µM; S. cerevisiae AD/CaCDR1, Nile Red efflux, flow cytometry;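 active = inhibition above the screen-wide mean plus twice its standard deviation, cut at about 32% in these data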
Numbers without * were called inactive; / = not tested or not shown.

SMILES	Efflux pump mplx	ARFGAP1 inh	FGF22 binding	Rtt109 Vps75	ASAP1 GAP inh	Yeast cmpd fluor	CaMdr1 efflux inh	CaCdr2 efflux inh	Cdr1 pump inh
Cc1ccc(NC(=O)C[n+]2cc(-c3ccccc3)n3c2CCC3)cc1	0.0	-6.2	0.0	/	-1.2	/	/	/	/
Cc1cc(O)c(N)c(C)c1Cl	0.8*	-9.5	43.1*	-7.7	-1.6	110.0	0.0	91.9	0.0
CCn1ccc(C(=O)Nc2sc3c(c2C(=O)OC)CCC3)n1	0.6*	2.9	0.1	-22.1	4.1	92.9	0.0	95.4	-0.1
C[C@H](CO)N1C[C@H](C)[C@@H](CN(C)C(=O)Nc2ccc(F)cc2)Oc2ncc(C3=CCCC3)cc2C1=O	/	/	0.0	/	/	/	/	/	/
CCCCn1c(=N)n(CC(O)COc2ccc(C)cc2)c2ccccc21 (stereo unspecified)	1.2*	-1.1	/	3.9	14.5	115.9	-0.2	110.1	0.0
COc1ccc(CNC(=O)C(C)n2nc(C)c3c(C)n(-c4ccc(C)cc4)nc3c2=O)cc1 (stereo unspecified)	-0.3	-4.3	0.1	-7.8	-6.7	104.6	0.1	101.8	0.1
COc1ccc(C(=O)NC2CCCc3c2cnn3-c2ccccc2F)o1 (stereo unspecified)	-0.5	12.4	0.0	-3.3	13.1	94.8	-0.2	107.2	-0.1
O=C(O)c1nccnc1C(=O)N1CCN(c2ccccc2)CC1	1.9*	0.3	0.1	4.8	-19.6	106.7	-0.2	99.3	2.0
Cc1cc(C)cc(NC2=NC3(CCCCC3)N=C(N)N2)c1	-0.1	0.0	/	2.7	-8.0	/	/	/	/
Cc1c(-c2cccc(Cl)c2)nc2ccccc2c1C(=O)OC/C(O)=C(\C#N)c1nc2ccccc2[nH]1	2.5*	-8.1	0.0	-4.0	9.8	107.9	1.3	116.5	1.3
CCOC(=O)c1ccccc1NC(=O)CSc1ccc(-c2cccnc2)nn1	1.5*	0.6	0.1	0.2	3.8	86.5	-0.1	91.1	-0.1
C[C@H]1CN([C@@H](C)CO)C(=O)c2cccc(NC(=O)Nc3ccc(F)cc3)c2O[C@@H]1CN(C)C(=O)Nc1ccc(C(F)(F)F)cc1	/	/	0.6	/	/	/	/	/	/
Brc1ccc(-c2csc(NC3=NCCCCC3)n2)cc1	7.6*	-8.0	-0.4	-12.0	-7.6	112.7	0.6	107.2	0.3
CCCCOC(=O)c1ccc(NC(C)=O)cc1	0.6*	-2.7	/	-6.5	4.1	103.4	-0.1	105.7	-0.1
Cc1ccc2c(C)cc[n+](CCCS(=O)(=O)[O-])c2c1	0.1	9.9	/	1.0	0.1	/	/	/	/
Cc1c2cc[n+](CCN3CCCCC3)cc2c(C)c2c1[nH]c1ccc(O)cc12	/	/	/	-3.5	/	106.7	-0.3	93.0	-0.2
CCN(CC)C(=O)Cn1cc(C(=O)C(=O)NCC2COc3ccccc3O2)c2ccccc21 (stereo unspecified)	0.0	7.0	0.0	-5.7	-1.9	/	/	/	/
COc1ccc(C(C)=O)cc1CSc1nc2cc(C(=O)O)ccc2c(=O)n1Cc1ccccc1	5.8*	7.3	0.0	17.6	-9.9	97.8	-0.2	108.3	0.2
CC(C)(C)c1cc(C(c2cccnc2)N2CCN(CCO)CC2)cc(C(C)(C)C)c1O (stereo unspecified)	0.4*	8.8	0.3	91.9*	0.7	90.1	0.1	87.3	0.3
O=C(O)C1CCCN1C(=O)C12CC3CC(CC(C3)C1)C2 (stereo unspecified)	-0.1	-5.4	0.0	-1.9	15.4	/	/	/	/
O=C(/C=C\Nc1ccc2c(c1)OCO2)c1cccs1	0.2	7.5	0.0	2.0	2.0	/	/	/	/
CC(=O)Oc1ccc(N(C(C)=O)S(=O)(=O)c2cccs2)cc1	0.3	2.4	/	-0.6	5.5	/	/	/	/
CSc1nc2ccc(S(N)(=O)=O)cc2s1	12.4*	-4.1	0.2	8.8	-1.0	101.1	-0.2	106.3	-0.1
C/C(CC(=O)NCc1ccco1)=N\NC(=O)Cc1cccc2ccccc12	0.2	-9.7	/	3.8	-0.5	/	/	/	/

Bioassay records (PubChem BioAssay)
